Experimental findings from ChEMBL document CHEMBL5344453, “Selective Recognition of c-KIT 1 G-Quadruplex by Structural Tuning of Heteroaromatic Scaffolds and Side Chains” (ACS Med Chem Lett, 2024) are described below.

For test [1], the system named is Quadruplex DNA. The test can be described thus: Stabilization of G-quadruplex c-KIT1 5-FAM-GGGAGGGCGCTGGGAGGAGGG-TAMRA-3 (unknown origin) assessed as change in melting temperature at 3 uM incubated for 1 hr in dark condition by FRET-based melting assay. The class given is nucleic-acid assay. Put shortly:
(§1)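 FRET melting of dual-fluorophore (FAM/TAMRA) tagged G-quadruplex (200 nM) in 60 mM potassium cacodylate, pH 7.4. The screen used 1 μM ligand; dose series used 1, 3, 5, 7 and 10 μM. ΔTm was taken against the Tm of the same oligonucleotide without ligand.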

Test [2] has as its system Quadruplex DNA. The test can be described thus: Stabilization of G-quadruplex h-TELO 5-FAM-TTGGGTTAGGGTTAGGGTTAGGGA-TAMRA-3 (unknown origin) assessed as change in melting temperature at 1 uM incubated for 1 hr in dark condition by FRET-based melting assay. The test is classed as nucleic-acid assay. Put shortly: (§2)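 FRET melting of dual-fluorophore-tagged oligonucleotides (200 nM) in 60 mM potassium cacodylate buffer, pH 7.4, with ligand at 1 μM; ΔTm taken against the ligand-free oligonucleotide Tm as control.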

For test [3], the system named is K562. In words: Attenuation of proto-oncogene expression in human c-KIT-positive K562 cells assessed as reduction in c-KIT oncogene expression at 6 uM measured after 24 hrs by qRT-PCR analysis relative to control. The test is classed as functional. In short, it runs like this:
(§3)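 K562 cells treated 24 h at two doses per ligand (3 and 6 μM, 5.5 and 11 μM; positive control 2 and 4 μM). c-KIT, c-MYC and BCL-2 mRNA measured by qRT-PCR and normalized to housekeeping gene 18s, relative to untreated control.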

In test [4] the target is Quadruplex DNA. The test can be described thus: Binding affinity to G-quadruplex c-KIT 2 5-FAM-GGGCGGGCGCGAGGGAGGGG-TAMRA-3 (unknown origin) assessed as dissociation constant by fluorescence spectroscopy assay. The class given is nucleic-acid assay. Put shortly:
(§4)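 Fluorimetric titration of ligand held at 1.0 μM with increasing concentrations of G4 or dsDNA until saturation. Change in ligand fluorescence intensity was fitted for Kd. Run in 100 mM Tris-KCl buffer, pH 7.4.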

The subject of test [5] is Quadruplex DNA. In words: Stabilization of G-quadruplex VEGF 5-FAM-CGGGGCGGGCCGGGGGCGGGGT-TAMRA-3 (unknown origin) assessed as change in melting temperature at 10 uM incubated for 1 hr in dark condition by FRET-based melting assay. The class given is nucleic-acid assay. In short, it runs like this: as §1
Test [6] concerns Quadruplex DNA. In words: Stabilization of G-quadruplex c-KIT1 5-FAM-GGGAGGGCGCTGGGAGGAGGG-TAMRA-3 (unknown origin) assessed as change in melting temperature at 5 uM incubated for 1 hr in dark condition by FRET-based melting assay. The test is classed as nucleic-acid assay. In short, it runs like this:
as §1

The subject of another test is Calf thymus DNA. In words: Binding affinity to calf thymus ds DNA assessed as dissociation constant by fluorescence spectroscopy assay. The test is classed as nucleic-acid assay, Bos taurus. In short, it runs like this:
as §4

In test [7] the test system is K562. In words: Induction of cell cycle arrest in human K562 cells assessed as accumulation at G0/G1 phase at 6 uM incubated for 24 hrs by propidium iodide based assay. The class given is functional. Put shortly:
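K562 cells were treated with ligand (3 and 6 μM or 5.5 and 11 μM) and stained with propidium iodide. The fraction of cells in each cell-cycle phase was determined by flow cytometry.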

For test [8], the system named is Quadruplex DNA. In words: Stabilization of fluorophore tagged G-quadruplex c-KIT1 (unknown origin) assessed as change in melting temperature in presence of 0 to 100 equiv calf thymus DNA at 1 uM incubated for 1 hr in dark condition by competitive FRET-based melting assay. The test is classed as nucleic-acid assay. Put shortly:
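Competitive FRET melting with fluorophore-labeled c-KIT 1 G-quadruplex and 1 μM ligand. Unlabeled calf thymus DNA was added at 0, 1, 5, 10, 50 and 100 molar equivalents over the labeled DNA, and ΔTm was monitored.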

Test [9] relates to Quadruplex DNA. The test can be described thus: Stabilization of G-quadruplex c-MYC 5-FAM-TGGGGAGGGTGGGGAGGGTGGGGAAGG-TAMRA- 3 (unknown origin) assessed as change in melting temperature at 10 uM incubated for 1 hr in dark condition by FRET-based melting assay. The class given is nucleic-acid assay. In short, it runs like this:
as §1

Test [10] is described as follows: Reduction of c-MYC oncogene expression in human K562 cells transfected with c-MYC plasmid construct assessed as reduction in luciferase expression at 6 uM measured after 36 hrs by luciferase reporter assay. The class given is functional. In short, it runs like this: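 Promoter luciferase reporter: K562 cells transfected with a c-MYC promoter G4-containing luciferase-expressing plasmid, then ligand-treated at two doses each (3 and 6 μM, or 5.5 and 11 μM); read-out as relative luciferase expression, reported as percent reduction.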

The test system of test [11] is Quadruplex DNA. In words: Stabilization of G-quadruplex VEGF 5-FAM-CGGGGCGGGCCGGGGGCGGGGT-TAMRA-3 (unknown origin) assessed as change in melting temperature at 1 uM incubated for 1 hr in dark condition by FRET-based melting assay. The class given is nucleic-acid assay. In short, it runs like this:
as §2

In test [12] the test system is Quadruplex DNA. The test can be described thus: Stabilization of calf thymus […] ds DNA 5-FAM-CAATCGGATCGAATTCGATCCGATTG-TAMRA-3 assessed as change in melting temperature at 1 uM incubated for 1 hr in dark condition by FRET-based melting assay. The test is classed as nucleic-acid assay. The conditions noted are these: Bos taurus. Put shortly:
as §2

For test [13], the target named is Quadruplex DNA. In words: Binding affinity to G-quadruplex c-MYC 5-FAM-TGGGGAGGGTGGGGAGGGTGGGGAAGG-TAMRA-3 (unknown origin) assessed as dissociation constant by measuring thermogram by isothermal titration calorimetry (ITC) assay. The test is classed as nucleic-acid assay. In short, it runs like this:
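ITC of ligand binding to folded G4 in 100 mM Tris-KCl buffer, pH 7.4. Kd and stoichiometry were obtained from the isothermal heat curve and binding isotherm.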

The subject of test [14] is K562. In words: Attenuation of proto-oncogene expression in human c-KIT-positive K562 cells assessed as reduction in BCL-2 oncogene expression at 6 uM measured after 24 hrs by qRT-PCR analysis relative to control. The class given is functional. In short, it runs like this:
as §3

Test [15] can be described thus: Reduction of BCL-2 oncogene expression in human K562 cells transfected with BCL-2 plasmid construct assessed as reduction in luciferase expression at 3 uM measured after 36 hrs by luciferase reporter assay. The class given is functional. Put shortly:
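K562 cells were transfected with luciferase plasmids carrying the c-KIT, c-MYC or BCL-2 promoter G4. They were then treated with ligand (3 and 6 μM or 5.5 and 11 μM), and relative luciferase expression was measured.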

Test [16] relates to K562. In words: Attenuation of proto-oncogene expression in human c-KIT-positive K562 cells assessed as reduction in c-MYC oncogene expression at 6 uM measured after 24 hrs by qRT-PCR analysis relative to control. The test is classed as functional. Put shortly: as §3

pKd: −log10 of the molar value. Activity calls are given as the source filed them. No cut-off for these calls is given here.

`CN(C)CCCNC(=O)c1ccc(-n2cc(-c3ccc4[nH]c5ccccc5c4c3)nn2)cc1`: the ΔTm with Quadruplex DNA [1] amounted to 22.6 °C; with Quadruplex DNA [2], 4.5 °C; with Quadruplex DNA [5], 11.2 °C; in the test on Quadruplex DNA [6] it was 25.5 °C; in the test on Quadruplex DNA [9] it was 17.3 °C; in the test on Quadruplex DNA [11] it was 3.5 °C. Moreover, the ΔTm in the test on Quadruplex DNA [12] worked out at 0.7 °C. For the same compound, the inhibition at 6 µM in the test on K562 [3] worked out at 73%; in test [10], 12.3%; in the test on K562 [14] it was 39%; in the test on K562 [16], 19%. Also, the pKd was 5.55 at Quadruplex DNA [4], 5.40 in the test on Calf thymus DNA and 5.21 at Quadruplex DNA [13]. Also, the Activity in the test on K562 [7] was 79.7%. Moreover, the result in the test on Quadruplex DNA [8] was Active. In test [15], the inhibition at 3 µM came to 7.8%.
